Source: ChEMBL document CHEMBL2406971, “Optimization of Arylamides as Novel, Potent and Brain-penetrant Antiprion Lead Compounds” (ACS Med Chem Lett, 2013)

What was measured:
Brain = experiment: Cmax in CD-1 mouse brain at 10 mg/kg, po after 6 hrs by LC/MS analysis; type: ADME, organism-based; design: dose 10 mg/kg, route oral; details: in vivo
Liver = experiment: Half life in mouse liver microsomes at 1 uM by LC/MS/MS analysis; type: ADME, Microsome
[1] = AUC (0 to 6 hrs) in CD-1 mouse brain at 10 mg/kg, po by LC/MS analysis; type: ADME, organism-based; design: time < 6 hr, dose 10 mg/kg, route oral
[2] = Cytotoxicity against mouse ScN2a-cl3 cells after 5 days by calcein-AM assay; type: cell-based, N2a-cl3; details: read-out: LD50
How it was run: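 Run alongside every EC50 measurement. Toxicity toward ScN2a-cl3 cells scored with the fluorescent probe calcein-AM.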

Plasma = experiment: Cmax in CD-1 mouse plasma at 10 mg/kg, po after 6 hrs by LC/MS analysis; type: ADME, organism-based; design: dose 10 mg/kg, route oral; details: in vivo
[3] = AUC (0 to 6 hrs) in CD-1 mouse plasma at 10 mg/kg, po by LC/MS analysis; type: ADME, organism-based; design: time < 6 hr, dose 10 mg/kg, route oral
[4] = Ratio of drug level in brain to plasma in CD-1 mouse at 10 mg/kg, po; type: ADME, organism-based; design: dose 10 mg/kg, route oral; details: brain and plasma, read-out: BPR

| SMILES | Cmax (Brain) [nM] | t1/2 (Liver) [min] | AUC(0-t) at 6 h [1] [µM·h] | CC50 at 120 h [2] [µM] | Cmax (Plasma) [nM] | AUC(0-t) at 6 h [3] [µM·h] | Kp [4] |
| --- | --- | --- | --- | --- | --- | --- | --- |
| CCN1CCN(c2ccc(NC(=O)c3ccc(-c4cccnc4)cc3)cc2)CC1 | 1440 | 29.2 | 3.32 | > 10 | 210 | 0.25 | – |
| CN1CCN(c2ccc(NC(=O)c3ccc(-c4ccccc4)cc3)cc2)CC1 | – | – | – | > 5 | – | – | – |
| CC(C)N1CCN(c2ccc(NC(=O)c3ccc(-c4ccccn4)cc3)c(F)c2)CC1 | 17300 | – | 39.8 | > 10 | 650 | 1.46 | – |
| CCN1CCN(c2ccc(NC(=O)c3ccc(-c4ccccc4)cc3)cc2)CC1 | 7950 | – | 25.4 | – | 370 | 1.09 | ≤ 10 |
| CC(C)N1CCN(c2ccc(NC(=O)c3ccc(-c4ccccc4)cc3)cc2)CC1 | 2520 | – | 7.48 | > 10 | 270 | 0.97 | ≤ 10 |
| CC(C)N1CCN(c2ccc(NC(=O)c3ccc(-c4ccccn4)cc3)cn2)CC1 | – | – | – | > 10 | – | – | – |
| CCN1CCN(c2ccc(NC(=O)c3ccc(-c4ccccn4)cc3)cc2)CC1 | 6230 | 27 | 24.2 | > 10 | 280 | 1.05 | – |
| CC(C)N1CCN(c2ccc(NC(=O)c3ccc(-c4ccccn4)cc3)cc2)CC1 | 90 | – | 0.28 | > 10 | 320 | 1.2 | – |
| CC(C)N1CCN(c2ccc(NC(=O)c3ccc(-c4ccccn4)cc3)cc2F)CC1 | 6750 | – | 28.7 | > 10 | 460 | 2.28 | – |
| CCN1CCN(c2ccc(NC(=O)c3ccc(-c4ccncc4)cc3)cc2)CC1 | – | – | – | > 10 | – | – | – |
| CC(C)N1CCN(c2ccc(NC(=O)c3ccc(-c4ccccn4)cc3)nc2)CC1 | 6000 | – | 22.3 | > 10 | 340 | 1.26 | – |
